The values that follow come from ChEMBL document CHEMBL2176901, “Pyrrolo[3,4-h]quinolinones a new class of photochemotherapeutic agents” (Bioorg Med Chem, 2011).

The source made the active and inactive calls. No cut-off for these calls is given here.

For data set [1], the system named is Nucleic Acid. The data set can be described thus: Binding affinity to salmon testes DNA at drug/DNA ratio of 0.01 by linear dichroism analysis. It counts as nucleic-acid assay. The conditions noted are these: Salmonidae. Put shortly: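 Flow linear dichroism in 10 mM phosphate buffer pH 7.2. Samples oriented in a rotating cylindrical cuvette (0.14 cm path, 800 rpm) at several drug/DNA ratios.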

Data set [2] has as its system Jurkat. The data set can be described thus: Induction of apoptosis in 3.75 J/cm'2 UV-A irradiated human Jurkat cells assessed as viable cells at 5 uM after 24 hrs by Annexin-V-FITC and propidium iodide based flow cytometry (reference value: 91 %). It counts as functional. The following applies: light or radiation study, read-out: Activity.
For data set [3], the system named is MCF7. The data set can be described thus: Phototoxicity in 2.5 J/cm'2 UV-A irradiated human MCF7 cells assessed as cell viability after 72 hrs by MTT assay in presence of radical scavenger NaN3. It counts as functional, cell-based. The method, boiled down:
(§1)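 MCF-7 cells given compound plus scavenger in HBSS, 30 min at 37 °C, then UV-A (2.5 J/cm², 365 nm lamp). Medium replaced; viability by MTT after 72 h. Means ± SEM of at least three independent experiments.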
(Tetrazolium assays rely on reduction of a dye to a coloured formazan, in cell work by metabolically active cells.)

Data set [4] relates to Jurkat. Briefly: Cell cycle arrest in UV-A irradiated human Jurkat cells assessed as accumulation at G1 phase at 5 uM after 24 hrs by propidium iodide based flow cytometry (reference value: 64.4 %). Format: functional. The method, boiled down:
(§2)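 Exponentially growing Jurkat cells (5×10^5) irradiated with UV-A (365 nm lamp, 2.5 J/cm²) in presence of compound. After 24 h: fixed in ice-cold 70% ethanol, lysed with RNAse A, stained with PI (10 µg/ml), analysed by flow cytometry. Phases calculated on living cells; subG1 is hypodiploid DNA peak.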

In data set [5] the test system is Jurkat. The data set can be described thus: Induction of apoptosis in 3.75 J/cm'2 UV-A irradiated human Jurkat cells assessed as viable cells at 10 uM after 24 hrs by Annexin-V-FITC and propidium iodide based flow cytometry (reference value: 91%). Format: functional. The following applies: light or radiation study, read-out: Activity. A general note: Flow cytometry measures light scatter and fluorescence of single cells or particles in a stream.

Data set [6] concerns MCF7. Briefly: Phototoxicity in 2.5 J/cm'2 UV-A irradiated human MCF7 cells assessed as cell viability after 72 hrs by MTT assay in presence of radical scavenger mannitol. Format: functional, cell-based. Put shortly: as §1
Data set [7] deals with Nucleic Acid. Briefly: Induction of photo-induced supercoiled Escherichia coli pBR322 DNA damage at drug:DNA ratio of 1:3 by agarose gel electrophoresis in presence of mannitol. It counts as nucleic-acid assay. Put shortly:
(§3)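 Supercoiled pBR322 (100 ng) in 10 mM phosphate buffer pH 7.2 irradiated with UV-A (3.75 J/cm²) at [DNA]/[drug] 1/3, with additives, under nitrogen or in deuterated buffer as stated. Aliquots then incubated at 37 °C with Fpg or Endo III. Run on 1% agarose in TAE, 80 V for 2 h, stained with ethidium bromide; Form I/II fractions from band densitometry.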

The test system of the next data set is LoVo. Briefly: Phototoxicity in 2.5 J/cm'2 UV-A irradiated human LoVo cells after 72 hrs by MTT assay. The following applies: light or radiation study. It counts as functional, cell-based. The method, boiled down:
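HL-60 and Jurkat (8×10³/well, RPMI-1640) and MCF-7, LoVo, NCTC-2544 (5×10³/well; DMEM or Ham's F12) preincubated 18 h at 37 °C, 5% CO₂. Compound in DMSO diluted in HBSS pH 7.2, 30 min at 37 °C, then UV-A at 2.5 or 3.75 J/cm². Medium replaced, 72 h incubation, MTT read-out. IC50 as mean ± SEM of three experiments.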

Data set [8] relates to Nucleic Acid. The data set can be described thus: Binding affinity to salmon testes DNA at 10 uM by fluorescence titration. The conditions noted are these: Salmonidae. Format: nucleic-acid assay. Put shortly:
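Fluorimetric titration of compound (10 μM) with increasing stDNA (0 to 100 μM) in 10 mM phosphate buffer pH 7.2; quenching of compound fluorescence monitored.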

For data set [9], the system named is Jurkat. The data set can be described thus: Induction of apoptosis in 3.75 J/cm'2 UV-A irradiated human Jurkat cells assessed as necrotic cells at 5 uM after 24 hrs by Annexin-V-FITC and propidium iodide based flow cytometry (reference value: 4.2 %). Format: functional.
Data set [10] concerns MCF7. The data set can be described thus: Phototoxicity in 2.5 J/cm'2 UV-A irradiated human MCF7 cells assessed as cell viability after 72 hrs by MTT assay in presence of radical scavenger GSH. Format: functional, cell-based. The method, boiled down:
as §1

Data set [11] concerns Nucleic Acid. The data set can be described thus: Induction of photo-induced supercoiled Escherichia coli pBR322 DNA at drug:DNA ratio of 1:3 by agarose gel electrophoresis in presence of glutathione. It counts as nucleic-acid assay. Put shortly:
as §3

The subject of data set [12] is Jurkat. The data set can be described thus: Cell cycle arrest in UV-A irradiated human Jurkat cells assessed as accumulation at S phase at 5 uM after 24 hrs by propidium iodide based flow cytometry (reference value: 25.3 %). It counts as functional. Put shortly: as §2
In data set [13] the test system is Jurkat. Briefly: Cell cycle arrest in UV-A irradiated human Jurkat cells assessed as accumulation at G2/M phase at 10 uM after 24 hrs by propidium iodide based flow cytometry (reference value: 10.3 %). Format: functional. Put shortly: as §2
Data set [14] deals with Jurkat. The data set can be described thus: Induction of lipid peroxidation in 3.75 J/cm'2 UV-A irradiated human Jurkat cells assessed as increase in TBARS formation after 24 hrs by thiobarbituric acid assay. Format: functional, cell-based. Put shortly: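 Lipid peroxidation measured as MDA–thiobarbituric acid adducts, with BHT added to samples; calibrated to a 1,1,3,3-tetraethoxypropane standard curve; protein by Peterson method.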

The test system of data set [15] is Jurkat. The data set can be described thus: Induction of apoptosis in UV-A irradiated human Jurkat cells assessed as loss of mitochondrial membrane potential after 6 hrs by cytofluorimetric analysis. Format: functional, cell-based. The method, boiled down: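 Jurkat cells 6, 12 and 24 h after UV-A (2.5 J/cm²) with compound, resuspended in HBSS with JC-1 (1 μg/ml). Green (FL1) and orange (FL2) fluorescence collected by flow cytometry, ≥10000 events; cells with monomeric JC-1 counted as collapsed potential. Mean ± SEM of three experiments.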

Data set [16] can be described thus: Drug uptake in cytoplasm of human NCTC-2544 cells at 10 uM after 2 hrs by fluorescence microphotography. The following applies: nctc-2544, 2 h. Format: ADME, cell-based. The method, boiled down:
(§4)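 NCTC-2544 cells attached in Petri dishes, given compound at 10 μM for 2 h, washed with HBSS. Then 30 min with Rhodamine 123 (mitochondria), LysoTracker RED, CellMask Orange (plasma membrane) or ER-Tracker. Blue compound fluorescence overlaid on probe images by video-confocal microscopy.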

A short description of data set [17]: Drug uptake in mitochondria of human NCTC-2544 cells at 10 uM after 2 hrs by fluorescence microphotography. The conditions noted are these: nctc-2544, 2 h. It counts as ADME. Put shortly: as §4
The test system of data set [18] is MCF7. Briefly: Phototoxicity in 2.5 J/cm'2 UV-A irradiated human MCF7 cells assessed as cell viability after 72 hrs by MTT assay in presence of radical scavenger BHA. It counts as functional, cell-based. The method, boiled down:
as §1

Data set [19] has as its system MCF7. Briefly: Phototoxicity in 3.75 J/cm'2 UV-A irradiated human MCF7 cells after 72 hrs by MTT assay. Format: functional, cell-based. The conditions noted are these: MCF7, light or radiation study. Put shortly:
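Seeded at 5 × 10³ cells/well with 10% FBS: MCF-7 and NCTC-2544 in DMEM, LoVo in Ham's F12. Pre-incubated 18 h at 37 °C, 5% CO2. Compound (DMSO stock diluted in HBSS pH 7.2) was applied for 30 min at 37 °C, then UV-A irradiation (mainly 365 nm, 4.0 mW/cm²). Medium was restored for 72 h before MTT. IC50 is the mean ± SEM of three experiences.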

The test system of data set [20] is Jurkat. Briefly: Cell cycle arrest in UV-A irradiated human Jurkat cells assessed as accumulation at G2/M phase at 5 uM after 24 hrs by propidium iodide based flow cytometry (reference value: 10.3 %). It counts as functional. Put shortly: as §2

`CCOC(=O)c1c2c(c(C)n1C)-c1c(cc(S(=O)(=O)c3ccccc3)c(=O)n1C)CC2`: the outcome with Nucleic Acid [1], with MCF7 [3], in the data set on MCF7 [6], in the data set on Nucleic Acid [7], with Nucleic Acid [8] and in the data set with MCF7 [10] was inactive. Further, the outcome in the data set on Nucleic Acid [11] and with MCF7 [18] was inactive. The viability at 5 µM in the data set with Jurkat [2] came out at 70.1%. For the same molecule, the Activity is 48.9% with Jurkat [4]; 4.5% with Jurkat [9]; 46.9% with Jurkat [12]; 5.3% with Jurkat [13]; “Dose-dependent effect” in the data set on Jurkat [14]; 4.2% in the data set with Jurkat [20]. The viability at 10 µM in the data set with Jurkat [5] is 45.2%. In addition, the results for the IC50 with LoVo and in the data set on MCF7 [19] were 0.7 µM and 1.3 µM, respectively. Moreover, the result in the data set on Jurkat [15] was Active. Further, the Drug uptake entry in data set [16] and in data set [17] was “Active” throughout.

The IC50 is the point on the concentration scale where inhibition reaches its midpoint. The low end stands for greater potency in that assay, the high end for weaker potency in that assay.
